{"source": "paper PMC7909006", "about": "(Clinical cancer research : an official journal of the …, 2020)", "key": {"[1]": {"test_system": "recurrent or refractory acute leukemias or solid tumors including NF1 PN", "test": "Tumor response", "assay_type": "in vivo, human", "settings": "dose level 3", "in_short": "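Tumors assessed at baseline (within 14 days before start), then after every even 28-day cycle with the same imaging modality. Criteria were RECIST v1.1 for solid tumors, WHO for brain tumors, and volumetric MRI for NF1 plexiform neurofibromas (baseline, every 4th cycle in year 1, then every 6 cycles). Leukemia was followed by blood and marrow each cycle. Treatment lasted up to two years.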"}, "[2]": {"settings": "recurrent glioblastoma patients, plasma taken at time of surgery; cited from earlier work"}, "[3]": {"settings": "non-human primate model, nontumor setting; cited from earlier work"}, "[4]": {"test_system": "peripheral blood immune cells", "test": "Pharmacodynamics: fold change in peripheral blood", "assay_type": "in vivo, human", "in_short": "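Complete blood counts, including absolute monocyte count, were taken as safety labs before treatment, mid-C1, before C2–C9, then every other cycle and at end of therapy. Patients took the oral agent once daily on a continuous 28-day cycle, dosed by BSA at 400, 600 or 800 mg/m2.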"}, "[5]": {"settings": "patient 13, Acute myeloid leukemia"}, "[6]": {"settings": "patient 14, Spindle cell carcinoma"}, "[7]": {"settings": "patient 15, Aneurysmal fibrous histiocytoma"}}, "data": [{"compound": "FC(F)(F)c1ccc(CNc2ccc(Cc3c[nH]c4ncc(Cl)cc34)cn2)cn1", "note": "[Pexidartinib]", "values": [{"measurement": "Time-point Off Treatment", "setting": "[1]; patient 12, Embryonal rhabdomyosarcoma", "result": "Cycle 1 Day 12"}, {"measurement": "Reason Off Treatment", "setting": "[1]; [5]", "result": "Progressive Disease"}, {"measurement": "Time-point Off Treatment", "setting": "[1]; [5]", "result": "Cycle 1 Day 15"}, {"measurement": "Reason Off Treatment", "setting": "[1]; [6]", "result": "Progressive Disease"}, {"measurement": "Time-point Off Treatment", "setting": "[1]; [6]", "result": "Cycle 1 Day 23"}, {"measurement": "Reason Off Treatment", "setting": "[1]; [7]", "result": "Progressive Disease"}, {"measurement": "Time-point Off Treatment", "setting": "[1]; [7]", "result": "Cycle 3 Day 16"}, {"measurement": "Reason Off Treatment", "setting": "[1]; patient 16, Glioblastoma", "result": "Progressive Disease"}, {"measurement": "Time-point Off Treatment", "setting": "[1]; patient 16, Glioblastoma", "result": "Cycle 2 Day 5"}, {"measurement": "Median ratio of tumor/plasma concentrations", "setting": "[2]", "result": 70, "unit": "%"}, {"measurement": "Drug levels in the cerebral spinal fluid", "setting": "[3]", "result": "low but detectable levels"}, {"measurement": "Absolute Immature Granulocyte, Med. Fold Change (95% CI) from Day 1", "setting": "[4]; 6–8 Days from C1, N=9", "result": "0.50 (0.10, 1.00)"}, {"measurement": "Immature granulocytes, Med. Fold Change (95% CI) from Day 1", "setting": "[4]; 6–8 Days from C1, N=9", "result": "0.50 (0.08, 0.67)"}, {"measurement": "Absolute Eosinophil Count, Med. Fold Change (95% CI) from Day 1", "setting": "[4]; 6–8 Days from C1, N=10", "result": "0.76 (0.50, 1.07)"}, {"measurement": "Eosinophils %, Med. Fold Change (95% CI) from Day 1", "setting": "[4]; 6–8 Days from C1, N=10", "result": "0.78 (0.55, 1.04)"}, {"measurement": "Absolute Basophil Count, Med. Fold Change (95% CI) from Day 1", "setting": "[4]; 6–8 Days from C1, N=12", "result": "0.92 (0.50, 1.00)"}, {"measurement": "Basophils %, Med. Fold Change (95% CI) from Day 1", "setting": "[4]; 6–8 Days from C1, N=12", "result": "0.95 (0.50, 1.13)"}, {"measurement": "Absolute Lymphocyte Count, Med. Fold Change (95% CI) from Day 1", "setting": "[4]; 6–8 Days from C1, N=13", "result": "0.97 (0.68, 1.20)"}, {"measurement": "Absolute Monocyte Count, Med. Fold Change (95% CI) from Day 1", "setting": "[4]; 6–8 Days from C1, N=13", "result": "0.58 (0.35, 0.81)"}, {"measurement": "Absolute Neutrophil Count, Med. Fold Change (95% CI) from Day 1", "setting": "[4]; 6–8 Days from C1, N=13", "result": "0.90 (0.77, 1.26)"}, {"measurement": "Hemoglobin (Hgb), Med. Fold Change (95% CI) from Day 1", "setting": "[4]; 6–8 Days from C1, N=13", "result": "1.03 (0.97, 1.08)"}, {"measurement": "Lymphocytes %, Med. Fold Change (95% CI) from Day 1", "setting": "[4]; 6–8 Days from C1, N=13", "result": "0.96 (0.81, 1.29)"}, {"measurement": "Monocytes %, Med. Fold Change (95% CI) from Day 1", "setting": "[4]; 6–8 Days from C1, N=13", "result": "0.60 (0.40, 0.87)"}, {"measurement": "Neutrophils % + bands, Med. Fold Change (95% CI) from Day 1", "setting": "[4]; 6–8 Days from C1, N=13", "result": "1.08 (0.96, 1.13)"}, {"measurement": "Platelet Count, Med. Fold Change (95% CI) from Day 1", "setting": "[4]; 6–8 Days from C1, N=13", "result": "1.10 (0.84, 1.17)"}, {"measurement": "White blood cell (WBC), Med. Fold Change (95% CI) from Day 1", "setting": "[4]; 6–8 Days from C1, N=13", "result": "0.89 (0.78, 1.07)"}, {"measurement": "Absolute Immature Granulocyte, Med. Fold Change (95% CI) from Day 1", "setting": "[4]; 14–16 Days from C1, N=9", "result": "0.50 (0.19, 1.00)"}, {"measurement": "Immature granulocytes, Med. Fold Change (95% CI) from Day 1", "setting": "[4]; 14–16 Days from C1, N=9", "result": "0.46 (0.30, 0.67)"}, {"measurement": "Absolute Basophil Count, Med. Fold Change (95% CI) from Day 1", "setting": "[4]; 14–16 Days from C1, N=11", "result": "0.67 (0.50, 1.00)"}, {"measurement": "Absolute Eosinophil Count, Med. Fold Change (95% CI) from Day 1", "setting": "[4]; 14–16 Days from C1, N=11", "result": "1.00 (0.81, 1.27)"}, {"measurement": "Basophils %, Med. Fold Change (95% CI) from Day 1", "setting": "[4]; 14–16 Days from C1, N=11", "result": "0.83 (0.50, 1.13)"}, {"measurement": "Eosinophils %, Med. Fold Change (95% CI) from Day 1", "setting": "[4]; 14–16 Days from C1, N=11", "result": "0.97 (0.92, 1.53)"}, {"measurement": "Absolute Lymphocyte Count, Med. Fold Change (95% CI) from Day 1", "setting": "[4]; 14–16 Days from C1, N=13", "result": "0.88 (0.73, 1.03)"}, {"measurement": "Absolute Monocyte Count, Med. Fold Change (95% CI) from Day 1", "setting": "[4]; 14–16 Days from C1, N=13", "result": "0.56 (0.40, 0.89)"}, {"measurement": "Absolute Neutrophil Count, Med. Fold Change (95% CI) from Day 1", "setting": "[4]; 14–16 Days from C1, N=13", "result": "0.96 (0.64, 1.15)"}, {"measurement": "Hemoglobin (Hgb), Med. Fold Change (95% CI) from Day 1", "setting": "[4]; 14–16 Days from C1, N=13", "result": "0.97 (0.91, 1.00)"}, {"measurement": "Lymphocytes %, Med. Fold Change (95% CI) from Day 1", "setting": "[4]; 14–16 Days from C1, N=13", "result": "0.92 (0.87, 1.25)"}, {"measurement": "Monocytes %, Med. Fold Change (95% CI) from Day 1", "setting": "[4]; 14–16 Days from C1, N=13", "result": "0.67 (0.52, 0.89)"}, {"measurement": "Neutrophils % + bands, Med. Fold Change (95% CI) from Day 1", "setting": "[4]; 14–16 Days from C1, N=13", "result": "1.08 (0.96, 1.13)"}, {"measurement": "Platelet Count, Med. Fold Change (95% CI) from Day 1", "setting": "[4]; 14–16 Days from C1, N=13", "result": "0.97 (0.83, 1.13)"}, {"measurement": "White blood cell (WBC), Med. Fold Change (95% CI) from Day 1", "setting": "[4]; 14–16 Days from C1, N=13", "result": "0.85 (0.65, 1.06)"}, {"measurement": "Absolute Immature Granulocyte, Med. Fold Change (95% CI) from Day 1", "setting": "[4]; 27–29 Days from C1, N=6", "result": "0.20 (0.00, 2.50)"}, {"measurement": "Immature granulocytes, Med. Fold Change (95% CI) from Day 1", "setting": "[4]; 27–29 Days from C1, N=6", "result": "0.24 (0.00, 2.00)"}, {"measurement": "Absolute Eosinophil Count, Med. Fold Change (95% CI) from Day 1", "setting": "[4]; 27–29 Days from C1, N=8", "result": "0.63 (0.31, 5.37)"}, {"measurement": "Eosinophils %, Med. Fold Change (95% CI) from Day 1", "setting": "[4]; 27–29 Days from C1, N=8", "result": "0.76 (0.48, 4.19)"}, {"measurement": "Absolute Basophil Count, Med. Fold Change (95% CI) from Day 1", "setting": "[4]; 27–29 Days from C1, N=9", "result": "0.33 (0.00, 0.67)"}, {"measurement": "Basophils %, Med. Fold Change (95% CI) from Day 1", "setting": "[4]; 27–29 Days from C1, N=9", "result": "0.22 (0.00, 0.83)"}, {"measurement": "Absolute Lymphocyte Count, Med. Fold Change (95% CI) from Day 1", "setting": "[4]; 27–29 Days from C1, N=10", "result": "0.86 (0.60, 1.21)"}, {"measurement": "Absolute Monocyte Count, Med. Fold Change (95% CI) from Day 1", "setting": "[4]; 27–29 Days from C1, N=10", "result": "0.64 (0.26, 0.88)"}, {"measurement": "Absolute Neutrophil Count, Med. Fold Change (95% CI) from Day 1", "setting": "[4]; 27–29 Days from C1, N=10", "result": "0.70 (0.46, 1.66)"}, {"measurement": "Hemoglobin (Hgb), Med. Fold Change (95% CI) from Day 1", "setting": "[4]; 27–29 Days from C1, N=10", "result": "1.03 (0.95, 1.13)"}, {"measurement": "Lymphocytes %, Med. Fold Change (95% CI) from Day 1", "setting": "[4]; 27–29 Days from C1, N=10", "result": "1.28 (0.47, 1.95)"}, {"measurement": "Monocytes %, Med. Fold Change (95% CI) from Day 1", "setting": "[4]; 27–29 Days from C1, N=10", "result": "0.84 (0.26, 1.06)"}, {"measurement": "Neutrophils % + bands, Med. Fold Change (95% CI) from Day 1", "setting": "[4]; 27–29 Days from C1, N=10", "result": "0.97 (0.78, 1.30)"}, {"measurement": "Platelet Count, Med. Fold Change (95% CI) from Day 1", "setting": "[4]; 27–29 Days from C1, N=10", "result": "0.94 (0.79, 1.18)"}, {"measurement": "White blood cell (WBC), Med. Fold Change (95% CI) from Day 1", "setting": "[4]; 27–29 Days from C1, N=10", "result": "0.81 (0.58, 1.28)"}]}]}
